The target of data set [1] is Amyloid-beta precursor protein (Homo sapiens) (UniProt P05067). Briefly: Inhibition of amyloid beta (1 to 42) (unknown origin) self-aggregation at 10 uM after 24 hrs by ESI-IT-MS analysis. A digest of the protocol: (§1)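 Aβ42 incubated 24 h at 30 °C with or without inhibitor; monomer (Aβ42m) and oxidized monomer (Aβ42m Ox) quantified by mass spectrometry with reserpine as internal standard. Residual monomer expressed versus t0 control; oxidized monomer expressed as fold over 24 h control. Test levels 2, 10 and 50 μM.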
Amyloid-beta precursor protein (Homo sapiens), sequence (P05067 whole entry): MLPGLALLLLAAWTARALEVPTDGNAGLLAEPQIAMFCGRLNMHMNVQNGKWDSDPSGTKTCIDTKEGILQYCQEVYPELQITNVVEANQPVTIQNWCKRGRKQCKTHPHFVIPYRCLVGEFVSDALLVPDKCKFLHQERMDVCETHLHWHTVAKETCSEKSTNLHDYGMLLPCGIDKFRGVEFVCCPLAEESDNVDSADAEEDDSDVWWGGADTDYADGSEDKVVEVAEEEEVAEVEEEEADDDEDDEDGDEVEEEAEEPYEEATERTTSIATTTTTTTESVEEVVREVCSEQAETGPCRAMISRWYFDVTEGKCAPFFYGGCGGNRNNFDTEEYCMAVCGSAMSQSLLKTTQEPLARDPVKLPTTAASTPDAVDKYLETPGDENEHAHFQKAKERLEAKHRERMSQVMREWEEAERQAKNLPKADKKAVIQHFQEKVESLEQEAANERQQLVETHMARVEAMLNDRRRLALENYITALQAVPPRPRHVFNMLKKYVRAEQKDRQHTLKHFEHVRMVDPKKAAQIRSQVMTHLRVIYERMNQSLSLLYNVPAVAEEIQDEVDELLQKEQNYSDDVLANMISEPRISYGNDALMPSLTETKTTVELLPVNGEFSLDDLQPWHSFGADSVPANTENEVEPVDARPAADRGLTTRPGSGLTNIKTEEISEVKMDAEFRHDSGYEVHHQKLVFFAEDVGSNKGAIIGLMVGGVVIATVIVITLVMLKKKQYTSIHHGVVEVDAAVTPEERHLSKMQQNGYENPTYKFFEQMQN

Data set [2] relates to T67. Briefly: Pro-oxidant activity in human T67 cells assessed as induction of mitochondrial ROS generation after 4 hrs by MitoSOX Red probe based fluorescence assay. In kind it is functional, cell-based. Put shortly:
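T67 cells treated 4 h with compound at 1–10 μM; mitochondrial superoxide read by MitoSOX Red fluorescence. Antimycin A (10 μM) as positive control. n = 8; one-way ANOVA with Dunnett's test versus untreated control.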

In data set [3] the target is Amyloid-beta precursor protein (Homo sapiens) (UniProt P05067). The experiment in a line: Inhibition of amyloid beta (1 to 42) (unknown origin) self-aggregation assessed as residual amyloid beta 42 monomer level at 10 uM after 24 hrs by ESI-IT-MS analysis. Put shortly:
as §1

Data set [4] shares this target. The experiment in a line: Inhibition of amyloid beta (1 to 42) (unknown origin) self-aggregation assessed as residual amyloid beta 42 monomer level at 50 uM after 24 hrs by ESI-IT-MS analysis. Put shortly:
as §1

The target is the same in data set [5]. The experiment in a line: Inhibition of amyloid beta (1 to 42) (unknown origin) self-aggregation at 50 uM after 24 hrs by ESI-IT-MS analysis. Put shortly:
as §1

For data set [6] the target is unchanged. The experiment in a line: Inhibition of amyloid beta (1 to 42) (unknown origin) self-aggregation assessed as increase in oxidized amyloid beta 42 monomer level at 50 uM after 24 hrs by ESI-IT-MS analysis relative to control. A digest of the protocol: as §1
Another data set is filed under the species Rattus norvegicus. The experiment in a line: Neurotoxicity in rat mixed cortical neurons assessed as neuronal cell death up to 50 uM after 48 hrs by trypan blue dye based phase contrast microscopic analysis. In kind it is toxicity, organism-based. The settings on record: cortical neurone. Put shortly: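 Mixed rat cortical cell cultures exposed to compound at 0.25−50 μM for 48 h; dead neurons stained with Trypan blue and counted microscopically to quantify neuronal damage.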

Data set [7] has as its target Amyloid-beta precursor protein (Homo sapiens) (UniProt P05067). The experiment in a line: Inhibition of amyloid beta (1 to 42) (unknown origin) self-aggregation assessed as increase in oxidized amyloid beta 42 monomer level after 24 hrs by ESI-IT-MS analysis. A digest of the protocol:
as §1

In data set [8] the test system is T67. The experiment in a line: Antioxidant activity in human T67 cells assessed as decrease in TBHP-induced ROS generation at 10 uM pretreated for 4 hrs followed by TBPH addition for 30 mins by DCFDA dye based fluorescence assay. In kind it is functional, cell-based.
Data set [9] addresses Amyloid-beta precursor protein (Homo sapiens) (UniProt P05067). The experiment in a line: Inhibition of amyloid beta (1 to 42) (unknown origin) self-aggregation assessed as residual amyloid beta 42 monomer level at 2 uM after 24 hrs by ESI-IT-MS analysis. A digest of the protocol: as §1
Data set [10] shares this target. Briefly: Inhibition of amyloid beta (1 to 42) (unknown origin) self-aggregation at 2 uM after 24 hrs by ESI-IT-MS analysis. Put shortly: as §1
Data set [11] shares this target. The experiment in a line: Inhibition of amyloid beta (1 to 42) (unknown origin) self-aggregation assessed as increase in oxidized amyloid beta 42 monomer level at 2 uM after 24 hrs by ESI-IT-MS analysis relative to control. A digest of the protocol: as §1
Data set [12] shares this target. Briefly: Inhibition of amyloid beta (1 to 42) (unknown origin) self-aggregation assessed as increase in oxidized amyloid beta 42 monomer level at 10 uM after 24 hrs by ESI-IT-MS analysis relative to control. A digest of the protocol:
as §1

The target is the same in data set [13]. The experiment in a line: Neuroprotective activity against amyloid beta (1 to 42) (unknown origin)-induced neuronal cell death in rat mixed cortical neurons assessed as number of dead neurons at 5 uM incubated for 72 hrs by trypan blue dye based phase contrast microscopic analysis (reference value: 71.7 +/- 3.1). A digest of the protocol: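 100 μM Aβ42 preincubated 72 h alone or with 5-fold molar excess of inhibitor, then added to rat mixed cortical cultures for a further 72 h (final inhibitor 5 μM). Dead neurons stained with Trypan blue, counted in three random microscopic fields/well; means ± SEM of nine determinations.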

The next data set concerns neuronal. The experiment in a line: Neuroprotective activity against human amyloid beta (1 to 42)-induced neuronal cell death in rat mixed cortical neurons assessed as decrease in number of dead neurons up to 25 uM incubated for 72 hrs by trypan blue dye based phase contrast microscopic analysis. Put shortly:
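Rat mixed cortical cultures exposed to Aβ42 oligomers preformed by 72 h incubation, with compound added separately; 72 h exposure. Trypan blue–stained dead neurons counted in three random fields/well; means ± SEM of nine determinations.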

The text below walks through data of ChEMBL document CHEMBL3864188, “Polyamine Conjugation as a Promising Strategy To Target Amyloid Aggregation in the Framework of Alzheimer's Disease” (ACS Med Chem Lett, 2016).

One may read the inhibition as the change of the read-out against control, counted positive when it falls.

Calls of active or inactive are those of the source. No cut-off for these calls is given here.

Turning to `NCCCNCCCCNCCCNC(=O)CCC(=O)N1C/C(=C\c2ccccc2)C(=O)/C(=C/c2ccccc2)C1`, the inhibition in [1] is less than 10%.
As to `NCCCNCCCCNCCCNC(=O)CCC(=O)N1C/C(=C\c2ccc(O)cc2)C(=O)/C(=C/c2ccc(O)cc2)C1`, in data set [1], the inhibition was less than 10%. Besides, the Activity result with T67 [2] is “Dose-dependent effect”.
In the case of `NCCCNCCCCNCCCNC(=O)CCC(=O)N1C/C(=C/c2cccc(O)c2)C(=O)/C(=C/c2cccc(O)c2)C1`, in data set [1], the inhibition was less than 10%.
For `Cl.O=C1/C(=C/c2ccc(O)c(O)c2)CNC/C1=C\c1ccc(O)c(O)c1`, the figures for the Activity (in [3]; in data set [4]; in the data set listed under Rattus norvegicus) were 20.5%, 61.9% and “Non-Toxic”, respectively. For the same compound, the inhibition in data set [5] was 54.1%; in [7] it was “Dose-dependent effect”. For the same compound, the fold change (FC) in data set [6] worked out at 2.56.
In data set [1], `COc1cc(/C=C2\CN(C(=O)CCC(=O)NCCCNCCCCNCCCN)C/C(=C\c3ccc(O)c(OC)c3)C2=O)ccc1O` displayed an inhibition of less than 10%. For the same compound, the result with T67 [8] was Active.
In the case of `COc1ccc(/C=C2/CN(C(=O)CCC(=O)NCCCNCCCCNCCCN)C/C(=C\c3ccc(OC)c(OC)c3)C2=O)cc1OC`, the inhibition in data set [1] was less than 10%.
Take `NCCCNCCCCNCCCNC(=O)CCC(=O)N1C/C(=C/c2ccc(O)c(O)c2)C(=O)/C(=C/c2ccc(O)c(O)c2)C1.O=C(O)C(F)(F)F`: the Activity in data set [3] was 53%; in [9], 27%; in the data set on T67 [2] it was “Dose-dependent effect”; in the data set listed under Rattus norvegicus, “Non-Toxic”; in [13] it was 46.5. The values for the inhibition in data set [10] and in data set [7] were 12% and “Dose-dependent effect”, respectively. Also, the fold change (FC) in data set [6] came to 2.79; in data set [11], 1.46; in [12] it was 2.14. Further, in the data set on neuronal, the outcome was Active.
